Results from BindingDB's records for doi:10.1021/jm030916r (Uppsala University, 2004).

How the values were obtained:
Thioredoxin reductase 3 [1] = biological target: T1, Thioredoxin reductase 3 (Homo sapiens, UniProt Q86VQ6); test: Inhibition of thioredoxin reductase
T1 sequence (Q86VQ6 whole entry): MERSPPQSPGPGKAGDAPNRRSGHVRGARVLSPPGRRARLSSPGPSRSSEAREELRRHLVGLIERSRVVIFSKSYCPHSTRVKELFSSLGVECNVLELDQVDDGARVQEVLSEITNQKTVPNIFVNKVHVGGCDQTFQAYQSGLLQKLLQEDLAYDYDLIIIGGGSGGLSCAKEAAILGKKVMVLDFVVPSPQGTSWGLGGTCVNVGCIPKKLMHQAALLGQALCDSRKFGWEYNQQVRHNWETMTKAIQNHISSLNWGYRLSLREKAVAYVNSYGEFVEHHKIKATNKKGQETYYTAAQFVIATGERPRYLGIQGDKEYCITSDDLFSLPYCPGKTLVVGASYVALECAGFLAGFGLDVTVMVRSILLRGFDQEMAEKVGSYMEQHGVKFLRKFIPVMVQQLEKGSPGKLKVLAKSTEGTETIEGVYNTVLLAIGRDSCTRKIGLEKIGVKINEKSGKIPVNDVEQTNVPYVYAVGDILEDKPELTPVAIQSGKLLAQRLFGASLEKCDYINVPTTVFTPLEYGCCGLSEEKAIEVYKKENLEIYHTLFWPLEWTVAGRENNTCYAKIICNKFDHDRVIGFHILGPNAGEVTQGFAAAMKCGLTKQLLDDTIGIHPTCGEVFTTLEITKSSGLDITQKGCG
How it was run: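 TrxR-only activity in HE buffer (100 mM HEPES pH 7.2, 5 mM EDTA) with 1.0 μM TrxR, 10 mM DTNB, 1 mM NADPH and inhibitor (final). Compound and enzyme added first, reaction started with NADPH/DTNB at 37 °C. OD 412 nm read every 10 s for initial linear rates. IC50 is 50% inhibition of thionitrobenzoate formation.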

Thioredoxin reductase 3 [2] = biological target: T1, Thioredoxin reductase 3; test: Inhibition of thioredoxin reductase in the presence of thioredoxinand insulin
How it was run: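 Insulin reduction coupled to Trx/TrxR, final concentrations: 100 mM HEPES pH 7.2, 5 mM EDTA, 1 mM NADPH, 1.0 μM TrxR, 0.8 μM Trx, 2.5 mg/mL bovine insulin plus inhibitor. 30 min at 37 °C, stopped with 6 M guanidine HCl/50 mM Tris pH 8.0/10 mM DTNB, absorbance at 412 nm. IC50 for 50% inhibition of thionitrobenzoate formation.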

Compound `OCC1O[C@@H]2O[C@@H]3C(C[Te]c4ccccc4)O[C@H](O[C@@H]4C(CO)O[C@H](O[C@@H]5C(CO)O[C@H](O[C@@H]6C(CO)O[C@@H](O[C@@H]7C(CO)O[C@H](O[C@@H]8C(CO)O[C@H](O[C@H]1C(O)C2O)C(O)C8O)C(O)C7O)C(O)C6O)C(O)C5O)C(O)C4O)C(O)C3O` (some centres not stated) has an IC50 (Thioredoxin reductase 3 [1]) of 17.8 µM and an IC50 (Thioredoxin reductase 3 [2]) of 18 µM.
